The source made the active and inactive calls. The rule behind the calls is not given here.
Legend:
Homo sapiens = organism: Homo sapiens; experiment: Cytotoxicity against human SHG44 at 50 uM after 24 hrs by cell counting kit-8 assay; format: functional
In short: (§1)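 SHG-44 glioblastoma cells were maintained in DMEM with 10% FBS and penicillin/streptomycin at 37 °C under 5% CO2. They were seeded at 5000/well in DMEM with 1% FBS and grown overnight, then exposed for 24 h to compound (0.1–100 μM) or 0.1% DMSO vehicle. CCK-8 was added for 2 h at 37 °C and A450 read. Results were from triplicates, expressed as % of vehicle.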

SHG44 = experiment: Antiproliferative activity against human SHG44 cells at 0.1 to 100 uM after 24 hrs by cell counting kit-8 assay; format: functional, cell-based; in short: as §1
[1] = Growth inhibition of human SHG44 at 10 uM after 24 hrs by cell counting kit-8 assay; format: functional; settings: SHG-44, 24 h, read-out: GI; in short: as §1
[2] = Antiproliferative activity against human SHG44 cells after 24 hrs by cell counting kit-8 assay; format: functional, cell-based; settings: SHG-44, 24 h; in short: as §1

| Structure (SMILES) | Activity (Homo sapiens) | Activity (SHG44) | inhibition of growth at 10 µM [1] | IC50 [2] |
| --- | --- | --- | --- | --- |
| CCCCCCCCC[C@H](O)[C@@H](C)N | Active |  |  |  |
| CCC/C=C\CCCC[C@H](O)[C@@H](C)N | Active | inactive |  |  |
| CC(C)CCCCCCC[C@H](O)[C@@H](C)N | Active | inactive |  |  |
| CCCCCCCCCCC[C@@H](O)[C@H](C)N [XETOAMINOL C] | Active |  | 100% | 4.5 µM |
| CCCCCCCCC[C@@H](O)[C@H](C)N | Active |  | 80% | 7.96 µM |
| CCCCCCCCC[C@H](O)[C@H](N)CO | Active |  | 60% | 4.41 µM |

— ChEMBL document CHEMBL1833911, “Diastereoselective synthesis and bioactivity of long-chain anti-2-amino-3-alkanols” (Eur J Med Chem, 2011)
